Publication PMC4703501 (Leukemia, 2015)
pIC50: −log10 of the molar value. Entries after “also recorded” stand apart in the source; their conditions may differ.

Legend:
[1] = plasma level pharmacokinetics; type: in vivo, CD-1 mice; details: for area under the curve (AUC) as molar concentration / area under the curve (AUC): plasma
Method in brief: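 Female CD-1 mice (10–12 weeks) received 50mg/kg test compound dissolved in water, ip or by oral gavage. Sampling was at 10, 30 min and 1, 2, 4, 8 h, n=2 per time point, with heart-puncture blood into heparin/EDTA tubes. Plasma was analysed by LC/MS, and AUC was calculated by the trapezoidal rule.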

[2] = tested on: primary patient-derived MCL cells (MEM1, MEM2); test: Rb and AKT pathway western blot in primary MCL; type: cell-based, human; details: both primary MCL samples, 18 hrs
Method in brief: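 Red cells were removed from primary MCL samples with ammonium chloride. Cells were then treated with increasing concentrations of test compound for 18 hrs and lysed in RIPA buffer (25mM Tris-HCl pH 7.5, 150mM NaCl, 1% NP40, 1% SDS, phosphatase inhibitors). […], nitrocellulose transfer and infrared imaging.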

CDK2 = CDK2 (Homo sapiens, UniProt P24941); test: in vitro kinase assay; type: biochemical; details: data not shown
SNU-5 = test: GI50 growth inhibition assay; type: cell-based; details: Homo sapiens, SNU-5, 96 h
Method in brief: (§1)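 Cell lines were grown in DMEM or RPMI with 10% FBS and pen-strep at 37°C, 5% CO₂, and were mycoplasma-negative. Cells were seeded at 2.5×10³ per 0.1 ml per well, and test compound was added 24 hrs later at the indicated concentrations. Viable cells were measured by resazurin (Cell Titer Blue) read-out 96 hrs post-treatment in duplicate wells.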

Z138C cells = test: cell cycle distribution, propidium iodide flow cytometry; type: cell-based, human; details: 24 hours; for accumulation of cells in the sub-G1 phase: for ON123300 at higher concentrations
Method in brief: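 Z138C cells were treated with DMSO or increasing concentrations of test compound for 24 hours. They were then ethanol-fixed, PBS-washed and stained with RNase plus propidium iodide at 37°C for 20 min. DNA content was measured by flow cytometry to assign cell-cycle phases.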

SNU-398 = test: GI50 growth inhibition assay; type: cell-based; details: Homo sapiens, SNU-398, 96 h
Method in brief: as §1

[3] = maximum tolerated dose study; type: in vivo, CD-1 mice
Method in brief: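 Female CD-1 mice (10–12 weeks), n=3 per group, were used. One arm received a single ip dose of 100 or 200 mg/kg, with toxicity signs and body weight followed for 7 days. The other arm received 200mg/kg ip for 5 consecutive days, followed for 10 days.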

Z138C = test: GI50 growth inhibition assay; type: cell-based; details: Homo sapiens, 96 h
Method in brief: (§2)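 Cells from ATCC were grown in DMEM or RPMI with 10% FBS and penicillin-streptomycin at 37°C, humidified, 5% CO₂, and tested mycoplasma-negative. They were seeded at 2.5×10³ cells per 0.1 ml per well. Test compound was added 24 hrs after plating at a range of concentrations. Viable cells were measured by Cell Titer Blue from duplicate wells 96 hrs after treatment.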

Z138C xenograft = test: Z138C tumor xenograft assay; type: in vivo, nu/nu mice
MDA-MB-231 = test: GI50 growth inhibition assay; type: cell-based; details: Homo sapiens, MDA-MB-231, 96 h
Method in brief: as §1

GRANTA-519 = test: GI50 growth inhibition assay; type: cell-based; details: Homo sapiens, Granta-519, 96 h
Method in brief: as §1

COLO-205 = test: GI50 growth inhibition assay; type: cell-based; details: Homo sapiens, COLO 205, 96 h
Method in brief: as §1

BT-20 = test: GI50 growth inhibition assay; type: cell-based; details: Homo sapiens, BT-20, 96 h
Method in brief: as §1

CDK8 = CDK8 (Homo sapiens, UniProt P49336); test: in vitro kinase assay; type: biochemical; details: data not shown
[4] = tested on: Granta 519 and Z138C cells; test: apoptosis markers; type: cell-based, human; details: for PARP cleavage at lower concentrations: 72–96 hrs incubation, data not shown
Method in brief: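 Granta 519 and Z138C cells were treated with test compound, then lysed in NP-40 buffer. Western blots on nitrocellulose assessed full-length caspases 3, 7 and 9 and PARP cleavage as apoptosis markers.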

CDK5 = CDK5 (Homo sapiens, UniProt Q00535); test: in vitro kinase assay; type: biochemical; details: data not shown
[5] = tested on: exponentially growing Z138 cells; test: p65; type: cell-based, human; details: 24 hrs
Method in brief: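 Exponentially growing Z138 cells were exposed to test compound. Whole-cell extracts were probed by western blot for p65 (NF-kB) phosphorylation.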

SW480 = test: GI50 growth inhibition assay; type: cell-based; details: Homo sapiens, SW480, 96 h
Method in brief: as §1

[6] = previous studies; cited from earlier work
BT-474 = test: GI50 growth inhibition assay; type: cell-based; details: Homo sapiens, BT-474, 96 h
Method in brief: as §2

DLD-1 = test: GI50 growth inhibition assay; type: cell-based; details: Homo sapiens, DLD-1, 96 h
Method in brief: as §1

[7] = tested on: Granta 519 and Z138C cells; test: CDK4/CYCLIN D/Rb pathway western blot; type: cell-based, human; details: 24 hours; for phosphorylation of pRb and p130: increasing concentrations
Method in brief: (§3)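 Granta 519 and Z138C cells (RPMI or DMEM, 10% FBS, pen-strep, 37°C, 5% CO₂) received vehicle or increasing concentrations of test compound for 24 hours. Whole-cell extracts were made in NP-40 lysis buffer (Tris pH 7.4, NaF, Na₃VO₄), run on SDS-PAGE and blotted to nitrocellulose. Detection used infrared imaging, GAPDH was the loading control, and 4 independent experiments were done.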

[8] = tested on: primary patient-derived MCL cells (MEM1 ibrutinib-sensitive, MEM2 ibrutinib-resistant); test: Annexin V staining of primary patient-derived MCL; type: cell-based, human; details: 5µM ON123300; 24 hrs (legend: 18 hrs)
Method in brief: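 Patient MCL specimens (lymph node or peripheral blood) made into single-cell suspensions and cryopreserved in 90% FBS/10% DMSO in liquid nitrogen. Cells exposed to the indicated concentrations of test compound for 18 hrs. Apoptosis read as FITC-Annexin V staining by flow cytometry.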

MIA-PaCa-2 = test: GI50 growth inhibition assay; type: cell-based; details: Homo sapiens, MIA PaCa-2, 96 h
Method in brief: as §2

[9] = tested on: Granta 519 and Z138C cells; test: PI3K/AKT/mTOR pathway western blot; type: cell-based, human; details: 24 hours
Method in brief: as §3

[10] = tested on: Granta 519 and Z138 cell lines; test: MAP kinase pathway; type: cell-based, human; details: 24 hrs
MCL cell lines = test: GI50 assays, MCL cell lines versus other tumor types; type: cell-based, human; details: over a 96 hr period
Method in brief: as §1

HCT-15 = test: GI50 growth inhibition assay; type: cell-based; details: Homo sapiens, HCT-15, 96 h
Method in brief: as §1

MDA-MB-157 = test: GI50 growth inhibition assay; type: cell-based; details: Homo sapiens, MDA-MB-157, 96 h
Method in brief: as §1

HeLa cells = test: TNF-α induced p65 NF-kB phosphorylation western blot; type: cell-based, human; details: 5ng/ml TNF-α for 5 min after treatment
Method in brief: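 Positive-control system: HeLa cells were pretreated with test compound, then stimulated with 5ng/ml TNF-α for 5 min. Phospho-p65 NF-kB was assessed by western blot of whole-cell extracts.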

CDK1 = CDK1 (Homo sapiens, UniProt P06493); test: in vitro kinase assay; type: biochemical; details: data not shown
PI3K-δ = PI3K-δ (Homo sapiens, UniProt O00329); test: in vitro kinase assay, recombinant protein; type: biochemical
Method in brief: (§4)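 Recombinant kinases were incubated with the indicated concentrations of test compound in in vitro kinase assays. Activity values were plotted against log drug concentration. IC50 came from sigmoidal non-linear regression with variable slope.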

ARK5 = ARK5 (Homo sapiens, UniProt O60285); test: in vitro kinase assay, recombinant protein; type: biochemical
Method in brief: as §4

Chain of PI3K-δ (O00329 whole entry): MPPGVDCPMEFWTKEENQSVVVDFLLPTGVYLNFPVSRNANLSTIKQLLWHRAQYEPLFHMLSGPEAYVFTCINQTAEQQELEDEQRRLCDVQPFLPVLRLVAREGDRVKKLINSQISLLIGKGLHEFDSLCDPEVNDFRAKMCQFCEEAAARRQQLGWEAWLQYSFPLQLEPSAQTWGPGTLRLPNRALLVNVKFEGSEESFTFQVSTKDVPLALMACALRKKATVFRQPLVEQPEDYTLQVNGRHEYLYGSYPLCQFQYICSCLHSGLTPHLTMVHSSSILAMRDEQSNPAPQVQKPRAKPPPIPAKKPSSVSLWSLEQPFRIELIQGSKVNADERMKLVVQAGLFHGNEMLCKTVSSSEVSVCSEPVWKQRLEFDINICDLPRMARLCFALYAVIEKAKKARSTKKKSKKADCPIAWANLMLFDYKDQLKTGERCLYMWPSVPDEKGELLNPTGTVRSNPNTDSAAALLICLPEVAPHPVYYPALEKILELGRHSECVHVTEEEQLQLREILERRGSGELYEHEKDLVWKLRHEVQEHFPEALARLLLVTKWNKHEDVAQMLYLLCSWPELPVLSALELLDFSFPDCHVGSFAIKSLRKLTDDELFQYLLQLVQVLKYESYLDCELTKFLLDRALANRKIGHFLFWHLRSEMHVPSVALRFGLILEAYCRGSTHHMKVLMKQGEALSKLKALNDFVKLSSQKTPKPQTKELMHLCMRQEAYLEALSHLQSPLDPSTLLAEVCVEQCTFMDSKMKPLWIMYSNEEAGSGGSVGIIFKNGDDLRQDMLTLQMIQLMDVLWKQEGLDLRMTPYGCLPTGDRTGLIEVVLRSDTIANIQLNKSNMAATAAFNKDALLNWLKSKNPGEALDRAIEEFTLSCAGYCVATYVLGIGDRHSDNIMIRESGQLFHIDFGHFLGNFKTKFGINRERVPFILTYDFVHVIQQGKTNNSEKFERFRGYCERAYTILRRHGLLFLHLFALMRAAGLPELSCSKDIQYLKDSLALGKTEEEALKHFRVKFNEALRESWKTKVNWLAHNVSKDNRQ
Chain of PI3K-δ (P27986 whole entry partner): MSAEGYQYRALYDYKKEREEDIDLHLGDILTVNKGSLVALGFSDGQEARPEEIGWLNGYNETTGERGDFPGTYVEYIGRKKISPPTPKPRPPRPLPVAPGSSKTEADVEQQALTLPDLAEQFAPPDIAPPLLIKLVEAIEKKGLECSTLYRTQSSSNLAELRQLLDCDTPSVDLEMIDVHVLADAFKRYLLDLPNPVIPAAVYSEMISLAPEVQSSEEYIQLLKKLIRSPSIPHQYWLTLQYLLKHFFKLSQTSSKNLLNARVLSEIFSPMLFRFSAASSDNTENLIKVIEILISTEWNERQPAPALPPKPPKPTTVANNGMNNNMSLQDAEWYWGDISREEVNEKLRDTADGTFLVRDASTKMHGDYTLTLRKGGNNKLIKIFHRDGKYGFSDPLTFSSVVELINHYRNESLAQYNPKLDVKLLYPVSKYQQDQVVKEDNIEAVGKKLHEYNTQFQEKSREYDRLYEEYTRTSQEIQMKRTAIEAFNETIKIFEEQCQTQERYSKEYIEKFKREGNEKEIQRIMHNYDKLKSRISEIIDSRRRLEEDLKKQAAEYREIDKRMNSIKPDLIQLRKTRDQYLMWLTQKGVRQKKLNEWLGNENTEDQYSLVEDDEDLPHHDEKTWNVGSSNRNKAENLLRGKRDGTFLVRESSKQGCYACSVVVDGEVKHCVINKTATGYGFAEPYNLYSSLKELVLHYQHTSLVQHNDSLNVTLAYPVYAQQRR
Chain of CDK5 (Q00535 whole entry): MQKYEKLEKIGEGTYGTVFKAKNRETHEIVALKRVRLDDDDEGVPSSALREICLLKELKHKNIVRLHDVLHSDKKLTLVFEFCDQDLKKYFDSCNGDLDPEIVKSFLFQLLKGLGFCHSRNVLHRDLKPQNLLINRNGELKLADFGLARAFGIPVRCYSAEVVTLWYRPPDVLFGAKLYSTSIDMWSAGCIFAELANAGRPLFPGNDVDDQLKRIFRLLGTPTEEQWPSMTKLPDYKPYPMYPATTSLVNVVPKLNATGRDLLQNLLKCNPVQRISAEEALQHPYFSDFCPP
Chain of CDK5 (Q15078 99-307 partner limits assumed): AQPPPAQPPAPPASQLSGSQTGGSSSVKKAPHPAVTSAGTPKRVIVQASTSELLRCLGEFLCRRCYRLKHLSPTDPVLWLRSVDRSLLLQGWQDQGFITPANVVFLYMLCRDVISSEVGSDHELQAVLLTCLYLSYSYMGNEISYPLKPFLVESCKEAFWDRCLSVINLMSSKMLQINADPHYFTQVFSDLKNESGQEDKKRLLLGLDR
Chain of ARK5 (O60285 whole entry): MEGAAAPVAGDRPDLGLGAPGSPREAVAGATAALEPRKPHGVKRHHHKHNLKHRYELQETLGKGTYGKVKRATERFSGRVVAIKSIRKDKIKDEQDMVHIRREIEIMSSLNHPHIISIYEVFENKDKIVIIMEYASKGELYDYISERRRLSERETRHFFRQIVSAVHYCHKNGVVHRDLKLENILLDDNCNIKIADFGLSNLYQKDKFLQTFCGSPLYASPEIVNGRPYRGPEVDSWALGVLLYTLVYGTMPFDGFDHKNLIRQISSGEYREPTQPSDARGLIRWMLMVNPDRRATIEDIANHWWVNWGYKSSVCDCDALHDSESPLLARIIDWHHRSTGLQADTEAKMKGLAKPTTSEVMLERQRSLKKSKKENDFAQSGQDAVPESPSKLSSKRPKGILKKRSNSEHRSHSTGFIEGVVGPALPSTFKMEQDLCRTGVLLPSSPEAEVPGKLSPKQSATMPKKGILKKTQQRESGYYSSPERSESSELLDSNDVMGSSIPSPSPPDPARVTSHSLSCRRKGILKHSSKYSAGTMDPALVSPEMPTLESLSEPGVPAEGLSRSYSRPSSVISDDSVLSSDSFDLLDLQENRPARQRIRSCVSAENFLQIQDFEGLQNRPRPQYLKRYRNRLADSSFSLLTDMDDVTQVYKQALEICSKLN
Chain of CDK1 (P06493 whole entry): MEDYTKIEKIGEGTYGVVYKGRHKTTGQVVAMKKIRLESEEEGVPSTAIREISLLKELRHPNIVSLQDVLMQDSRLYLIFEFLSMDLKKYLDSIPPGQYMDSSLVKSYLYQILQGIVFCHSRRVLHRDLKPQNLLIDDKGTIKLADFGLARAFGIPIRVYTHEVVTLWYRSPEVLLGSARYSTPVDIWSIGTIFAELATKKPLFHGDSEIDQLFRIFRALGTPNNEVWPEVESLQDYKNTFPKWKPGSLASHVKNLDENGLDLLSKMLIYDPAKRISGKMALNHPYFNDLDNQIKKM
Chain of CDK1 (P14635 whole entry, further chain): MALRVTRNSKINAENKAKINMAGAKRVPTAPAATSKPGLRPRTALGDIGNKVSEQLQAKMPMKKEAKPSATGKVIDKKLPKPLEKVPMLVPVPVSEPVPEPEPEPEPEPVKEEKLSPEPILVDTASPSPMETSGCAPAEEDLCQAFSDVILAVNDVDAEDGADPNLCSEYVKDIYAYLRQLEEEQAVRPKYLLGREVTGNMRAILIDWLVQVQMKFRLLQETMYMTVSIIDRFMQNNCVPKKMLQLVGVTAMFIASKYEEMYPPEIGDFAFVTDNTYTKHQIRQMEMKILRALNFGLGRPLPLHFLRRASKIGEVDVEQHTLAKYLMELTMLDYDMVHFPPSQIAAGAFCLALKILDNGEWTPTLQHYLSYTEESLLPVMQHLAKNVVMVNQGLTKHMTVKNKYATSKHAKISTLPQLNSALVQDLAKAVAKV
Chain of CDK8 (P49336 whole entry): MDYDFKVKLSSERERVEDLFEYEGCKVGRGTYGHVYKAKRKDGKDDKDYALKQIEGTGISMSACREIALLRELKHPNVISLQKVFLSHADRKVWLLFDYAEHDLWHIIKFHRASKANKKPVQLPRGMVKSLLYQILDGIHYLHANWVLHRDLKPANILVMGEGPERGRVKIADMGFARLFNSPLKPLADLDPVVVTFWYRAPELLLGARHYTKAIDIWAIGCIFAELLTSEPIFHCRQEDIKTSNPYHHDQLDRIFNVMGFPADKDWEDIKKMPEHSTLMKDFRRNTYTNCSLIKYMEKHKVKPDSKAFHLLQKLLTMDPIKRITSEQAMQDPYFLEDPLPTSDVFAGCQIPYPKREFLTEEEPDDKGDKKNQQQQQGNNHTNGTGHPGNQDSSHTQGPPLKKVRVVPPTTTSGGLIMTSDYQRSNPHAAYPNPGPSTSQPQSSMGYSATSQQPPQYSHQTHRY
Chain of CDK8 (P24863 whole entry partner): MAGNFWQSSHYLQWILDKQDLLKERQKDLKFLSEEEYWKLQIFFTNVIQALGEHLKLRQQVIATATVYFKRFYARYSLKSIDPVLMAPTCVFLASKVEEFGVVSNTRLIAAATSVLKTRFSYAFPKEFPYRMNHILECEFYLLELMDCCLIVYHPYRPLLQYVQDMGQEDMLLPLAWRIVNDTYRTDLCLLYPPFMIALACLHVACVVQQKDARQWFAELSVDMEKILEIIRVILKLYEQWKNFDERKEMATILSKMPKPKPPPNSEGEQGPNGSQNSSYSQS

CN1CCN(c2ccc(Nc3ncc4cc(C#N)c(=O)n(C5CCCC5)c4n3)cc2)CC1 [ON123300, 8-cyclopentyl-2-[4-(4-methyl-piperazin-1-yl)-phenylamino]-7-oxo-7,8-dihydro-pyrid o[2,3-d]pyrimidine-6-carbonitrile]
oral bioavailability ([1]; mice): orally bio-available
area under the curve (AUC) as molar concentration ([1]; 50mg/kg ip): 16.71 µM/ml/hr
area under the curve (AUC) ([1]; 50mg/kg ip injection): 7.18 µg/mL/h
area under the curve (AUC) ([1]; 50mg/kg oral gavage (po)): 2.78 µg/mL/h
area under the curve (AUC) as molar concentration ([1]; 50mg/kg po): 6.47 µM/ml/hr
levels of Rb and AKT phosphorylation [2]: reductions in the levels of Rb and AKT phosphorylation
phosphorylation of S6RB [2]: inhibited
inhibitory activity against CDK2 (CDK2): little inhibitory activity
GI50 (SNU-5): 200 nM
concentrations at which cells accumulated in the G1 phase (Z138C cells): 0.1 to 1.0 µM
accumulation of cells in the sub-G1 phase (Z138C cells): eventually accumulated in the sub-G1 phase
GI50 (SNU-398): 300 nM
survival rate ([3]; 200mg/kg ip for 5 consecutive days, at least 10 days post-administration): 100%
signs of toxicity ([3]; 200mg/kg ip for 5 consecutive days, data not shown): did not exhibit any signs of toxicity
toxicity ([3]; mice, administered orally or intraperitoneally): minimally toxic
survival rate ([3]; single ip dose 100 or 200 mg/kg, 7 days): 100%
signs of toxicity and body weights ([3]; single ip dose 100 or 200 mg/kg, monitored 7 days): No signs of toxicity or weight loss
GI50 (Z138C): 25 nM
total body weights (Z138C xenograft; 100mg/kg daily treatment): did not cause a significant reduction
tumor growth (Z138C xenograft; 100mg/kg daily, ip, 2-week period, p<0.05): significantly inhibited; also recorded: markedly inhibited tumor growth
GI50 (MDA-MB-231): 200 nM
GI50 (GRANTA-519): 35 nM
GI50 (COLO-205): 200 nM
GI50 (BT-20): 100 nM
inhibitory activity against CDK8 (CDK8): little inhibitory activity
PARP cleavage at lower concentrations [4]: readily resulted in PARP cleavage
concentration at which PARP cleavage is seen ([4]; 24 hrs): greater than or equal to 2.5 µM
levels of full-length caspases 3, 7 and 9 ([4]; 24 hrs): decreases in the levels of full-length forms of caspases 3, 7 and 9
inhibitory activity against CDK5 (CDK5): little inhibitory activity
phosphorylation status of p65 (NF-kB) [5]: no change
GI50 (SW480): 100 nM
blood-brain barrier crossing [6]: readily crosses the blood-brain barrier
GI50 (BT-474): 250 nM
GI50 (DLD-1): 100 nM
levels of CDK4 and CDK2 [7]: unaffected
p21 levels [7]: loss of p21 levels
levels of CYCLIN D1 ([7]; as a function of concentration): declined
phosphorylation of pRb and p130 [7]: inhibited the phosphorylation of pRb and p130
cells stained Annexin V+ [8]: ~100%
GI50 (MIA-PaCa-2): 250 nM
AKT Ser473 phosphorylation [9]: inhibition of AKT Ser473 phosphorylation
FOXO1 phosphorylation [9]: inhibition of FOXO1 phosphorylation
mTOR phosphorylation at Ser2481 [9]: inhibition of mTOR phosphorylation at Ser2481
phosphorylation of 4EBP1 and S6RB [9]: inhibited
phosphorylation status of MEK or ERK kinases [10]: neither ON123300 nor PD0332991 has any effect
concentrations inducing growth arrest and cell death (MCL cell lines): 25 to 50 nM
GI50 (HCT-15): 400 nM
GI50 (MDA-MB-157): 250 nM
phosphorylation status of p65 (HeLa cells): little or no effect
inhibitory activity against CDK1 (CDK1): little inhibitory activity

CC(=O)c1c(C)c2cnc(Nc3ccc(N4CCNCC4)cn3)nc2n(C2CCCC2)c1=O [PD0332991, reference compound]
accumulation of cells in the sub-G1 phase (Z138C cells): little or no accumulation of cells in the sub-G1 phase
accumulation of cells in the G1 phase (Z138C cells; increasing concentrations): rapid accumulation of the cells in the G1 phase
pIC50 (PI3K-δ): < 5.00
inhibitory activity against PI3K-δ (PI3K-δ; in vitro kinase assay): failed to show any inhibitory activity
PARP cleavage at lower concentrations [4]: did not show any PARP cleavage
evidence of apoptosis (PARP cleavage, caspases) ([4]; 24 hrs, increasing concentrations): no evidence of apoptosis
pIC50 (ARK5): < 5.30
phosphorylation status of p65 (NF-kB) [5]: no change
levels of CDK4 and CDK2 [7]: unaffected
p21 levels [7]: not readily seen
phosphorylation of pRb and p130 [7]: inhibited the phosphorylation of pRb and p130
phosphorylation status of AKT, mTOR, 4EBP1 and S6 ribosomal protein (S6RB) [9]: no discernable change
phosphorylation status of MEK or ERK kinases [10]: neither ON123300 nor PD0332991 has any effect
phosphorylation status of p65 (HeLa cells): little or no effect
